Here are results for 5 compounds from article PMC5013402 (BMJ Open Diabetes Research & Care, 2016).

The format of data set [1] is in vivo, human (patients with type 1 or type 2 diabetes). As to conditions: serum, mean (SD), n=19. Put shortly:
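Patients arrived fasting, with the morning prandial dose withheld; basal insulin or oral agents were taken as usual. Each inhaled their current individualized dose (range 15–90 units), then drank a standardized 540 kcal/67.5 g carbohydrate liquid meal. Serum was sampled at −30, 0, 5, 10, 15, 20, 30, 45, 60, 90, 120, 180 and 240 min. The challenge was repeated ≥15 to ≤45 days after symptom resolution, each patient serving as own control. Descriptive statistics.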

The conditions of data set [2]: cited from earlier work; for Terminal clearance half-life from the lung: delivered as Technosphere inhaled insulin.
The conditions of data set [3]: after subcutaneous injection; cited from earlier work.

Read-outs that look alike come from different tables or passages of the source. Marks after values point to notes of the source that are not given here.

`O=C(O)/C=C/C(=O)NCCCC[C@@H]1NC(=O)[C@H](CCCCNC(=O)/C=C/C(=O)O)NC1=O` [FDKP, fumaryl diketopiperazine]: in data set [1] (during URTI), the FDKP tmax was 15.8 (26.2)† min and the “FDKP t½” value is listed as 163.2 (35.5)† min. Besides, in data set [1] (post-URTI), the FDKP tmax is listed as 15.5 (14.8)† min and the “FDKP t½” value is given as 174.8 (79.0)† min. Further, the Excretion result in data set [2] (after inhalation of Technosphere inhaled insulin) is reported as “excreted unchanged in the urine”. Besides, the “Terminal clearance half-life from the lung” value in data set [2] was around 1 h.
insulin aspart: in data set [3], the Duration of action is 3 to 5 h and the “Time to maximum concentration” value was 50 to 120 min.
insulin lispro: in data set [3], the Duration of action was 3 to 5 h and the “Time to maximum concentration” value is 50 to 120 min.
As to “insulin: recombinant human insulin delivered as Technosphere inhaled insulin”, the “Terminal clearance half-life from the lung” value in data set [2] was around 1 h.
Turning to “regular human insulin: regular human insulin given by subcutaneous injection”, in data set [3], the Duration of action is 5 to 8 h and the “Time to maximum concentration” value is 80 to 120 min.
